Assay results: ChEMBL document CHEMBL4385647, “Design, synthesis and biological evaluation of 3-hydroxyquinazoline-2,4(1H,3H)-diones as dual inhibitors of HIV-1 reverse transcriptase-associated RNase H and integrase” (Bioorg Med Chem, 2019)
Active and inactive are the calls of the source. No cut-off for these calls is given here.

Legend:
[1] = Cytotoxicity in mock-infected human MT4 cells assessed as reduction in cell viability incubated for 5 days by MTT assay; format: cell-based
Procedure, shortened: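 Mock-infected MT-4 cells at 6×10^5 cells/mL were exposed to serial five-fold compound dilutions in triplicate wells in parallel with the infected series. After 5 days, viability was read by MTT at 540 and 690 nm from the median OD of two or three wells.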

[2] = test system: Human immunodeficiency virus 1; experiment: Antiviral activity against HIV1 3B infected in human MT4 cells incubated for 5 days by MTT assay; format: functional, organism-based; details: Human immunodeficiency virus 1, 3B, MT4, 120 h
Procedure, shortened: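 MT-4 cells resuspended at 6×10^5 cells/mL and infected with 100-300 CCID50 of HIV-1 IIIB or HIV-2 ROD. Serial five-fold compound dilutions were tested in triplicate wells. After 5 days, viability was measured by MTT reduction with absorbance read at 540 and 690 nm, using the median OD of two or three wells.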

[3] = molecular target: Human immunodeficiency virus type 1 reverse transcriptase (Human immunodeficiency virus 1, UniProt Q72547); experiment: Inhibition of HIV1 reverse transcriptase RNase H activity expressed in Escherichia coli using 32P-labeled template 31Trna RNA and DNA oligonucleotide 21P
[4] = molecular target: Human immunodeficiency virus type 1 integrase (Human immunodeficiency virus 1) (UniProt Q7ZJM1); experiment: Inhibition of strand transfer activity of HIV1 integrase expressed in Escherichia coli at 10 uM using DNA complexes containing 32P-labeled INT1ST and non-labeled INT2
Sequence of Human immunodeficiency virus type 1 integrase (Human immunodeficiency virus 1) (Q7ZJM1 as listed by the source): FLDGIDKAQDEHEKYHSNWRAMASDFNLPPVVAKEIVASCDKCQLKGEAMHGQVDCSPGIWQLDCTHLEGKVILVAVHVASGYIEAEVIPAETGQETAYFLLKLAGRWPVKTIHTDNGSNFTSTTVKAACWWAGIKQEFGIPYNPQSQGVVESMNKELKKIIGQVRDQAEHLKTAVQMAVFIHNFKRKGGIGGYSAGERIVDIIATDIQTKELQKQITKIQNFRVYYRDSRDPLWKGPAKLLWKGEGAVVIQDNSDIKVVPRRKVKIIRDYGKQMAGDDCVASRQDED
Procedure, shortened: (§1)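 Wild-type HIV-1 IN, expressed in E. coli, was assayed for strand transfer with DNA complexes of 32P-labeled INT1ST and unlabeled INT2 at 1% DMSO. Percent inhibition was measured at […].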

[5] = molecular target: Human immunodeficiency virus type 1 integrase (Human immunodeficiency virus 1) (UniProt Q7ZJM1); experiment: Inhibition of strand transfer activity of HIV1 integrase expressed in Escherichia coli at 0.1 to 10 uM using DNA complexes containing 32P-labeled INT1ST and non-labeled INT2; procedure, shortened: as §1
[6] = Apparent permeability in human Caco2 cells by LC analysis; format: ADME, cell-based; details: Caco-2
Procedure, shortened: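 Transport was measured across Caco-2 cell monolayers, with nadolol and metoprolol as controls. Papp (cm/s) was calculated as (dCr/dt)×Vr/(A×C0), where dCr/dt is the cumulative receiver-chamber concentration over time.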

[7] = Inhibition of HIV reverse transcriptase RNase H activity; parameters: species or system Human immunodeficiency virus
Procedure, shortened: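 Wild-type HIV-1 BH10 RT (20-40 nM), expressed in E. coli, was incubated at 37°C in 50 mM Tris-HCl pH 8.0, 50 mM NaCl, 5 mM MgCl2 and 5% DMSO. Cleaved substrate was quantified over 0.2-100 μM compound against a DMSO-only control. IC50 was taken from dose-response curves.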

[8] = molecular target: T1, Human immunodeficiency virus type 1 integrase (Human immunodeficiency virus 1, UniProt Q7ZJM1); experiment: Inhibition of strand transfer activity of HIV1 integrase expressed in Escherichia coli using DNA complexes containing 32P-labeled INT1ST and non-labeled INT2
T1 sequence (Q7ZJM1 whole entry): as the sequence (Q7ZJM1 as listed by the source) above

[9] = molecular target: T1, Human immunodeficiency virus type 1 integrase; experiment: Inhibition of HIV integrase strand transfer activity

O=C(Nc1ccc2c(=O)n(O)c(=O)[nH]c2c1)c1cccc(F)c1
CC50 at 120 h [1]: 39.8 µM
EC50 [2]: > 39.8 µM
IC50 [3]: 3.73 µM

CC(C)(C)c1ccc(S(=O)(=O)Nc2ccc3c(=O)n(O)c(=O)[nH]c3c2)cc1
inhibition [4]: 50 to 60%
inhibition [5]: Active
CC50 at 120 h [1]: 307 µM
EC50 [2]: > 307 µM
IC50 [3]: 5.88 µM

CC(C)(C)NCC(O)COc1cccc2c1CC(O)C(O)C2 (stereo unspecified) [NADOLOL]
Papp [6]: 0.09 ×10⁻⁶ cm/s

O=c1[nH]c2ccc(NS(=O)(=O)c3cccc(C(F)(F)F)c3)cc2c(=O)n1O
CC50 at 120 h [1]: 176 µM
EC50 [2]: > 176 µM
IC50 [3]: 2 µM

NS(=O)(=O)c1ccc(-c2ccc(Cn3cc(O)c(=O)c(C(=O)O)c3)cc2)cc1
IC50 [7]: 0.65 µM

O=c1[nH]c2cc(NS(=O)(=O)c3ccc4ccccc4c3)ccc2c(=O)n1O
inhibition [4]: 50 to 60%
inhibition [5]: Active
CC50 at 120 h [1]: 220 µM
EC50 [2]: > 220 µM
IC50 [3]: 20.1 µM

O=c1[nH]c2ccc(NS(=O)(=O)c3ccc4ccccc4c3)cc2c(=O)n1O
IC50 [8]: 0.85 µM
CC50 at 120 h [1]: 208 µM
EC50 [2]: > 208 µM
Papp [6]: < 0.19 ×10⁻⁶ cm/s
IC50 [3]: 0.41 µM

Cc1nnc(C(=O)NC(C)(C)c2nc(C(=O)NCc3ccc(F)cc3)c(O)c(=O)n2C)o1
CC50 at 120 h [1]: 6.51 µM
EC50 [2]: 0.015 µM

Cc1cccc(S(=O)(=O)Nc2ccc3c(=O)n(O)c(=O)[nH]c3c2)c1
CC50 at 120 h [1]: 310 µM
EC50 [2]: > 310 µM
IC50 [3]: 4.1 µM

O=c1[nH]c2cc(NS(=O)(=O)c3ccc(-c4ccccc4)cc3)ccc2c(=O)n1O
CC50 at 120 h [1]: > 305 µM
EC50 [2]: > 305 µM
IC50 [3]: 11.7 µM

O=C(Nc1ccc2c(=O)n(O)c(=O)[nH]c2c1)c1ccc(F)cc1
CC50 at 120 h [1]: 43 µM
EC50 [2]: > 43 µM
IC50 [3]: 3.73 µM

CCOC(=O)C(=O)CC(=O)/C=C/c1cccn1Cc1ccccc1Cl
IC50 [7]: 7.3 µM

O=c1[nH]c2cc(NS(=O)(=O)c3cccc(C(F)(F)F)c3)ccc2c(=O)n1O
CC50 at 120 h [1]: 80.2 µM
EC50 [2]: > 80.2 µM
IC50 [3]: 5.33 µM

O=c1[nH]c2ccc(NS(=O)(=O)c3ccccc3)cc2c(=O)n1O
CC50 at 120 h [1]: 213 µM
EC50 [2]: > 213 µM
IC50 [3]: 1.19 µM

COc1ccc(Cc2nc(O)c(O)c(C(=O)O)n2)cc1Br
IC50 [7]: 1.4 µM

NCc1ccc(-c2ccc(Cc3cc(=O)n(O)c4ncccc34)cc2)cc1
IC50 [7]: 0.045 µM

O=c1[nH]c2cc(NS(=O)(=O)c3ccc(F)cc3)ccc2c(=O)n1O
CC50 at 120 h [1]: > 356 µM
EC50 [2]: > 356 µM
IC50 [3]: 5.68 µM

O=C(NCc1c(F)cc(F)cc1F)c1cn2c(c(O)c1=O)C(=O)N1[C@H]3CC[C@H](C3)O[C@@H]1C2 [BICTEGRAVIR]
IC50 [9]: 0.0075 µM

COCCc1ccc(OCC(O)CNC(C)C)cc1 (stereo unspecified) [METOPROLOL]
Papp [6]: 14.7 ×10⁻⁶ cm/s

O=C(Nc1ccc2c(=O)n(O)c(=O)[nH]c2c1)c1ccccc1
CC50 at 120 h [1]: 36.6 µM
EC50 [2]: > 36.6 µM
IC50 [3]: 2.52 µM

O=C(Nc1ccc2c(=O)n(O)c(=O)[nH]c2c1)c1ccc(C(F)(F)F)cc1
CC50 at 120 h [1]: 316 µM
EC50 [2]: > 316 µM
IC50 [3]: 6.09 µM

Cc1ccc(C(=O)Nc2ccc3c(=O)n(O)c(=O)[nH]c3c2)cc1
CC50 at 120 h [1]: 10.9 µM
EC50 [2]: > 10.9 µM
IC50 [3]: 2.74 µM

O=C1Cc2cc(Cc3ccc(-c4ccccc4)cc3)ccc2C(=O)N1O
IC50 [7]: 0.8 µM

O=c1[nH]c2ccc(NS(=O)(=O)c3ccc(F)cc3)cc2c(=O)n1O
CC50 at 120 h [1]: 199 µM
EC50 [2]: > 199 µM
IC50 [3]: 2.25 µM

CC(C)c1ccc(O)c(=O)c(O)c1 [BETA-THUJAPLICINOL]
CC50 at 120 h [1]: 2.83 µM
EC50 [2]: > 2.83 µM
IC50 [7]: 3.8 µM
IC50 [3]: 1.98 µM

Cc1cc(C)c(S(=O)(=O)Nc2ccc3c(=O)n(O)c(=O)[nH]c3c2)c(C)c1
CC50 at 120 h [1]: 154 µM
EC50 [2]: > 154 µM
IC50 [3]: 3.24 µM

O=C(Nc1ccc2[nH]c(=O)n(O)c(=O)c2c1)c1ccccc1F
CC50 at 120 h [1]: 168 µM
EC50 [2]: > 168 µM
IC50 [3]: 4.29 µM
